Measured values from different studies.
Protocols differ between the studies behind these lines.
SLC18A2: Synaptic vesicular amine transporter (SLC18A2, Homo sapiens, UniProt Q05940)
CA1: Carbonic anhydrase 1 (CA1, Homo sapiens, UniProt P00915)
ADRA2A: Alpha-2A adrenergic receptor (ADRA2A, Homo sapiens, UniProt P08913)
LATS1: Serine/threonine-protein kinase LATS1 (LATS1, Homo sapiens, UniProt O95835)

| target | test | conditions | measurement | value | Structure (SMILES) |
| --- | --- | --- | --- | --- | --- |
| SLC18A2 | transporter uptake, inhibitor, radiometric | cell membranes | IC50 | 667 nM | CCc1nn(CCCN2CCN(c3cccc(Cl)c3)CC2)c(=O)n1CCOc1ccccc1 |
| Gastric inhibitory polypeptide receptor (GIPR, Homo sapiens, UniProt P48546) | reporter gene, agonist, luciferase |  | EC50 | 0.28 nM | CC(C)C[C@H](NC(=O)[C@H](CC(C)C)NC(=O)[C@H](Cc1c[nH]c2ccccc12)NC(=O)[C@H](CCC(N)=O)NC(=O)[C@@H](NC(=O)[C@H](Cc1ccccc1)NC(=O)[C@H](CC(=O)O)NC(=O)[C@H](CCC(N)=O)NC(=O)[C@H](C)NC(=O)[C@H](C)NC(=O)[C@H](CCCNC(=N)N)NC(=O)[C@H](CCC(=O)O)NC(=O)[C@H](CC(=O)O)NC(=O)[C@H](CC(C)C)NC(=O)[C@H](Cc1ccc(O)cc1)NC(=O)[C@H](CCCCN)NC(=O)[C@H](CO)NC(=O)[C@H](Cc1ccc(O)cc1)NC(=O)[C@H](CC(=O)O)NC(=O)[C@H](CO)NC(=O)[C@@H](NC(=O)[C@H](Cc1ccccc1)NC(=O)[C@@H](NC(=O)CNC(=O)[C@H](CCC(N)=O)NC(=O)C(C)(C)NC(=O)[C@@H](N)Cc1c[nH]cn1)[C@@H](C)O)[C@@H](C)O)C(C)C)C(=O)N[C@@H](CC(=O)O)C(=O)NCC(=O)NCC(=O)N1CCC[C@H]1C(=O)N[C@@H](CO)C(=O)N[C@@H](CC(C)C)C(=O)N[C@@H](CCCNC(=N)N)C(=O)N[C@@H](Cc1c[nH]cn1)C(=O)N[C@@H](Cc1ccc(O)cc1)C(=O)N[C@@H](CC(C)C)C(=O)N[C@@H](CC(N)=O)C(=O)N[C@@H](CC(C)C)C(=O)N[C@H](C(=O)N[C@H](C(=O)N[C@@H](CCCNC(=N)N)C(=O)N[C@@H](CCC(N)=O)C(=O)N[C@@H](CCCNC(=N)N)C(=O)N[C@@H](Cc1ccc(O)cc1)C(N)=O)[C@@H](C)O)C(C)C |
| CA1 | enzyme activity, inhibitor, absorbance | pH 7.4 | IC50 | 10300 nM | CN1CCC(=C2c3ccccc3CC(=O)c3sccc32)CC1 |
| ADRA2A | ligand displacement, radioligand |  | Ki | 214 nM | Cc1cc(Oc2ncccc2CN2CCN(c3cccc(Cl)c3Cl)CC2)ccc1-c1c(C)c(=O)[nH]c(=O)n1C |
| LATS1 | target engagement in cells, BRET |  | IC50 | > 50000 nM | c1cc(-c2ccc(C3CCNCC3)cc2)c2cc[nH]c2n1 |
| CA1 | enzyme activity, inhibitor, absorbance | pH 7.4 | IC50 | 20400 nM | CN(C)CCC(c1ccccc1)c1ccccn1 (stereo not drawn) |
| SLC18A2 | transporter uptake, inhibitor |  | IC50 | 3400 nM | CN(C)CCCN1c2ccccc2Sc2ccc(Cl)cc21 |
| ADRA2A | ligand displacement, radioligand |  | Ki | 326 nM | Cc1cc(Oc2ncccc2CN2CCN(c3ccc(F)cc3F)CC2)ccc1-c1c(C)c(=O)[nH]c(=O)n1C |
| LATS1 | enzyme activity, inhibitor, radiometric |  | IC50 | 73 nM | O=C(Nc1c[nH]nc1-c1nc2cc(CN3CCOCC3)ccc2[nH]1)NC1CC1 |
| SLC18A2 | transporter uptake, inhibitor |  | IC50 | 9670 nM | COc1ccc(CN=c2[nH]c(N3CCC[C@H]3CO)ncc2C(=O)NCc2ncccn2)cc1Cl |
| ADRA2A | ligand displacement, radioligand |  | Ki | 47.4 nM | Cc1cc(Oc2ncccc2CN2CCN(c3ncccc3C(F)(F)F)CC2)ccc1-c1c(C)c(=O)[nH]c(=O)n1C |
| SLC18A2 | transporter uptake, inhibitor |  | IC50 | 7540 nM | CC(C)NCC(O)COc1ccc(COCCOC(C)C)cc1 (stereo not drawn) |
| Atypical chemokine receptor 3 (ACKR3, Homo sapiens, UniProt P25106) | β-arrestin recruitment, agonist, luciferase |  | EC50 | 10 nM | CC(C)(C)NC(=O)C1CCN(Cc2cccc(NC(=O)c3ccc(F)cc3)c2)CC1 |
| ADRA2A | ligand displacement, radioligand |  | Ki | 1280 nM | Cc1cc(Oc2ncccc2CN2CCN(c3ccc(C(F)(F)F)cn3)CC2)ccc1-c1c(C)c(=O)[nH]c(=O)n1C |
| SLC18A2 | transporter uptake, inhibitor, radiometric | cell membranes | IC50 | 15 nM | O=C1Cc2cc(CCN3CCN(c4nsc5ccccc45)CC3)c(Cl)cc2N1 |
| LATS1 | binding, TR-FRET |  | Kd | 0.9 nM | Cc1cc(-c2ccnc3[nH]cc(F)c23)cc(F)c1[C@@]1(O)[C@H](C)CN(C(=O)CN)C[C@@H]1C |
| Microphthalmia-associated transcription factor (Homo sapiens, UniProt O75030) | binding, ITC |  | Kd | 13400 nM | O=C(O)c1cc2ccc(C#CC3(O)CCCCC3)cc2n1-c1ccccc1 |
| ADRA2A | ligand displacement, radioligand |  | Ki | 546 nM | Cc1ccc(N2CCN(Cc3cccnc3Oc3ccc(-c4c(C)c(=O)[nH]c(=O)n4C)c(C)c3)CC2)cc1C |
| LATS1 | target engagement in cells, BRET |  | IC50 | 2230 nM | Clc1ccc(C2(c3ccc(-c4ccnc5[nH]ccc45)cc3)CCNCC2)cc1 |
| SLC18A2 | transporter uptake, inhibitor |  | IC50 | 249 nM | COc1cc2nc(N(C)CCCNC(=O)C3CCCO3)nc(N)c2cc1OC (stereo not drawn) |
| ADRA2A | ligand displacement, radioligand |  | Ki | 88.7 nM | Cc1cc(Oc2ncccc2CN2CCN(c3cccc(F)c3)CC2)ccc1-c1c(C)c(=O)[nH]c(=O)n1C |
